# Experimental data taken from the EternaBench riboswitch data.
# Test system: MS2 coat protein
# Assay: apparent Kd, MS2 coat protein; higher = weaker binding; RNA-MaP array; FMN 200 µM where present
# Summary of the method: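 Designs were transcribed by stalled E. coli RNA polymerase on Illumina sequencing-chip clusters. They were titrated with SNAP-549-labelled MS2 coat protein from 0.7 or 1.5 nM, doubling to 3 µM, without and then with constant ligand. Buffer: 100 mM Tris-HCl pH 7.5, 80 mM KCl, 4 mM MgCl2, BSA, DTT, yeast tRNA, Tween-20. Green signal was normalised to red-channel RNA signal and control-cluster median Fmax. Apparent Kd is the median of filtered per-cluster binding-curve fits.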
# [1] = designed as: ON switch for flavin mononucleotide, no ligand
# [2] = ligand present: flavin mononucleotide, designed as: ON switch for flavin mononucleotide
# [3] = designed as: OFF switch for flavin mononucleotide, no ligand
# [4] = ligand present: flavin mononucleotide, designed as: OFF switch for flavin mononucleotide
Sequence,apparent Kd [1] [nM],apparent Kd [2] [nM],apparent Kd [3] [nM],apparent Kd [4] [nM]
GCCAUCGCAUGAGGAUAUAAAAUUAUAAUUAAAUUAGAAGGCAUGUCAUAAGACAUGAGGAUCACCCAUGUAGUUAAGAUGGCA,483,132,,
GCCAUCGCAUGAGGAUAUGCUCCCGUUUCGGGAGCAGAAGGCAUGUCAUAAGACAUGAGGAUCACCCAUGUAGCUAAGAUGGCA,310,12.1,,
GCCAUCGCAUGAGGAUAUGCUCCCGUUUCGGGAGCAGAAGGCAUGUCAUAUGACAUGAGGAUCACCCAUGUAGCUAAGAUGGCA,576,17.5,,
GCCAUCGCAUGAGGAUAUGCUCCGGUUUCCGGAGCAGAAGGUAUGUCAUAAGACAUGAGGAUCACCCAUGUAGUUAAGAUGGCA,252,30,,
GCCAUCGCAUGAGGAUAUGGCACCGUUUCGGUGCCAGAAGGCAUGUCGAAUGACAUGAGGAUCACCCAUGUAGUUAAGAUGGCA,480,25.2,,
GCCAUCGUAUGAGGAUAUGGCACCGAAACGGUGCCAGAAGGCAUGUCAAUUGACAUGAGGAUCACCCAUGUAUUAUCGAUGGCA,857,89,,
GCCCAGCUAGGAUAUCGCACUGCAGACAUGAGGAUCACCCAUGUGAUGAGGUCUGAAUCCCGAGAAGGAGCAUGGA,,,17.8,41.7
GCCCUUCGAGGAUAUACAUGAGGAUCACCCAUGUCCGGAGUUCCGAGGCGGCCCAUAUGUAGAAGGCGAACUUU,,,43.4,67
GCCGAAAAUGUGAGGAUAUACCUAUGGAAACAUAGGUAGAAGGCACAUGAGGAUCACCCAUGUGUUUCAACGGC,,,21.5,107
GCCGAUUAAGUGAGGAUAUACCUAUGGAUACAUAGGUAGAAGGCACAUGAGGAUCACCCAUGUUCCUCAACGGC,,,15.6,87.8
GCCUCAAGUGAAGGAUAUACGAGGCCAAAUACAGUAGAAGGUCACAUGAGGAUCACCCAUGUCCCAAAGGGUGCGCAUGCGCUC,,,40.4,210
GCCUCAUAGUAGAAGGGACUUAGACAGUAAAGUUUAUAGAGGAAAUAACAUGAGGAUCACCCAUGUCAGGAUAUACUAAGAGGC,,,7.42,9.47
GCCUUAUCUGUCAGGAUAUACAAUAAAAUAAUUUUGUAGAAGGGACAUGAGGAUCACCCAUGUACAUUACAUUG,,,58.3,257
GCCUUCGCAUGAGGAUAUGCUCCGGUUUCCGGAGCAGAAGGCAUGUCAUAAGACAUGAGGAUCACCCAUGUAGUUAAGAAGGCA,570,31.7,,
GCGAAGAUAGCAGGAUAUAUGUUUCCUACAUGAGGAUCACCCAUGUAGGUGAUCAGCCGAGAAAAGUAGAAGGGCUAUCUUUGC,16.5,13.7,,
GCGAGCAUACAGAAGGGAUCGUCGUUGCGGCUGUCAGGAUAUGUAGCUUGGCCUAAACAUGAGGAUCACCCAUGUAUAAUGCUA,66.7,24.3,,
GCGAGUACGAGAGGAUAUUGACAUGAGGAUCACCCAUGUAUUUGGGAGUGUUCACUGAAUUCUUACGAGAAGGCUCGUACACGC,,,244,252
GCGAUGUUAGGAUAUACAUGAGGAUCACCCAUGUUCAGACUGAGCCUAGAGCGUCUAUGUAGAAGGGACUCGCA,,,27.2,43.1
GCGCACUAAGUGAGGAUAUCGUUUAUUUUUAGGAUCGAGAAGGCACAUGAGGAUCACCCAUGUUUGACGUGCGC,,,20.9,14.1
GCGCAUGUCACAGGAUAUCCCAUAGUGUACAUGAGGAUCACCCAUGUACUGCAAUGCAGACACAAGGAGAAGGGUGAGACUCGU,84.8,96.7,,
GCGCCAUCGUGAGAUGGCGUAACGACAUGAGGAUCACCCAUGUAGGAUAUCGAUUGCUUUGCAGUCGAGAAGGGCAAGGUAAGU,,,30.7,38.1
GCGCCGCAGCGGUACACGAGACAUGAGGAUCACCCAUGUGACAGAAGGGACUUGUUAAAGGUAGGUCAGGAUAUGUCUUAAAAG,184,56.5,,
GCGCGGUAAGGAUAUCUGCACGGAAACAUGAGGAUCACCCAUGUUCAGAUGAUUCUUAUAAGAGAAGGUACUGACA,,,17.4,19.1
GCGGAACAUGAGGAUCACCCAUGUAUCCCAAAUAUGGACUCACAGGAUAUCCCGAGUUGCCAGUGGGAGAAGGGUGACUCCAGA,14.2,6.55,,
GCGGAACAUGAGGAUCACCCAUGUAUCCCAAAUAUGGACUCACAGGAUAUCCCGAGUUUCCAGUGGGAGAAGGGUGACUCCAGA,21.7,11.1,,
GCGGAACAUGAGGAUCACCCAUGUAUCCGAAAUAUGGACUCACAGGAUAUCCAGAGUUGCCAAUCGGAGAAGGGUGACUCCAGC,14.4,8.29,,
GCGGAGUGAGGAUAUAGAACUUAAGGUACCAAUAAGGUACCCUAGAAGGCACAUGAGGAUCACCCAUGUACCGC,,,24.3,24.4
GCGGCUAGUGCAGGAUAUCGGCGCGUGUAGCGCCGAGAAGGGCACAUGAGGAUCACCCAUGUGAUCAAUCAAUGCUAAUGCCGC,,,7.38,25.4

Sequence,apparent Kd [1] [nM],apparent Kd [2] [nM],apparent Kd [3] [nM],apparent Kd [4] [nM]
GCGGGCAGCACAGGAUAUGUGACGUACAUGAGGAUCACCCAUGUGCGAAUGGCAGAAGGGUGAGGCCUCGGUGACCGAUUUCCG,16,5.59,,
GCGGUGAUCCUAGCUCACAUGAGGAUCACCCAUGUGCAGUUCAAGGAUAUACGUUGCCGCUCCGCGUAGAAGGUGAACUCGCUA,,,43,44.1
GCGUAAAAGAUCCUAUUUAUCUACAUGAGGAUCACCCAUGUGCAGGAUAUGCUAAAAUUAAAAUAGCAGAAGGGCAAUAACCGC,,,54,179
GCGUAACAUGAGGAUCACCCAUGUGCCCGAGAAUUCGGGCCGAGAAGGGUGACCGGUCGUAUGGCACAGGAUAUCGACGUUGUG,30.6,13.4,,
GCGUAAGAACAGAAGGGUAGACAUGAGGAUCACCCAUGUAAACAUGGAUGCAGGAUAUGUUAUAAUUGAGAUUCAUAAAUUCGC,130,106,,
GCGUAAUAGGUGUAGCUAGUCGUACAAGAAGGGUGGUGAACAUGAGGAUCACCCAUGUGGUCAAUACAGGAUAUUGUUAUACGC,832,112,,
GCGUAUAUAAGAUUUAUAAAACAGUCAGAAGGUGAUAAGACGACAUGAGGAUCACCCAUGUAAUUCAAGGAUAUGAUCAUACGC,54.3,23.3,,
GCGUAUUUAAUAUAUAUAAAACUGUCAGAAGGUGAUAAGACGACAUGAGGAUCACCCAUGUAAUUCAAGGAUAUGAUAAUGCGC,37.3,20.3,,
GCGUUCAUGUAGAAGGUACCUACAACAAAUUAUAACCGCUAGACACAUGAGGAUCACCCAUGUUGUAAGGAUAUACAUGAACGC,25.2,17.1,,
GCGUUCUUGUAGAAGGUACAUGAAUUCUAUUUUUAACACAUGAAACAUGAGGAUCACCCAUGUUGUAAGGAUAUACAUGAACGC,6.98,5.83,,
GCUAGUGCUGUGAGGAUAUGUGAUCGGAAAUGAUCGUAGAAGGCACAUGAGGAUCACCCAUGUAAGGUGCUAGU,,,287,37.6
GCUAUCGAUGUAGGAUAUGCUAGAGAAACUCUGGCAGAAGGACAUGAGGAUCACCCAUGUCAAUGGAUGGAGAGAAGAGAUGGC,,,24.1,58
GCUAUCGAUGUAGGAUAUGCUAUAGAAACUAUGGCAGAAGGACAUGAGGAUCACCCAUGUCAAUGGAUGGAGAGAAGAGAUGGC,,,26.7,68.7
GCUAUCGGGUGAGGAUAUAUAAUUGUGAUUAAAAUAGAAGGCAUCUCAGAAGACAUGAGGAUCACCCAUGUAGUUAAGAUGGCA,23.8,20.1,,
GCUAUUGAUGUAGGAUAUGAUAUAGAAGCUAUGUCAGAAGGACAUGAGGAUCACCCAUGUCAAUGGAUGGAGAGAAGAAAUGGC,,,62.6,75
GCUCUGUUAGGAUAUUUCGGCAUAGGUAUAACUUAAGCGUGAGAGAAGGAACAUGAGGAUCACCCAUGUUAAUC,,,19.9,77.5
GCUGACGAUGUAGGAUAUCAGUAUAAUAAAUACUGAGAAGGACAUGAGGAUCACCCAUGUAAUAAACGUCAGCAGAGGAAACUC,,,16.2,22.6
GCUGACGAUGUAGGAUAUCUCGACGAUAAGUCGAGAGAAGGACAUGAGGAUCACCCAUGUAACUCAACGUCAGCGAGGAAACUC,,,17.8,20.6
GCUGCAUGCAGAGGAUAUGACACAUGAGGAUCACCCAUGUAAUAAAUGAGAUUUUCGAAUGUAUCUCAGAAGGCUGCAUGCAGC,,,16.6,89.4
GCUGCUCAUGAGAAGGCGAUCAUGAAACAUGAUCGAGGAUAUCAUGUAAACAUGAGGAUCACCCAUGUAUGGGUAUUAUGCAGC,117,40.5,,
GCUGGAAAAGGAUAUACAUAACGUGCUUCGGCACGAGAUCUACAUGAGGAUCACCCAUGUAGAAGGUUUCCAGC,,,14,30.2
GCUGGACAUGAGGAUCACCCAUGUGAGGAUAUCGGCUGGUACGUGUUGGCUGGCAUCUCGAGAAGGCACAUAGU,,,32.8,42.4
GCUGUCGCAUGAGGAUAUGGUCAGCUUUGCUGACCAGAAGGCAUGUCAAUAGACAUGAGGAUCACCCAUGUAGUUCGGGCGGCU,849,76.1,,
GCUGUGGCAUGAGGAUAUGGACAGCUUUGCUGUCCAGAAGGCAUGUCAAUAGACAUGAGGAUCACCCAUGUAGUUAACACAGCA,498,39.4,,
GCUUAUAGAGGAUAUACAGAUUAUUACAUGAGGAUCACCCAUGUUCUUCAAUGUAUAUAUGUAGAAGGCUAAGGAU,,,61.5,257
GCUUGUGAAGGAUAUACUGGAGGCGUGCGAUAGAAGCACGCACAUGAGGAUCACCCAUGUAGAAGGUCAGGCGU,,,36.9,44.5
GGAAAACAUGAGGAUCACCCAUGUGAAAACGUGGGAGGAUAUGGAUGGAAACCAUACUGUCCAGAAGGCCCAUGUC,67.6,18.9,,
